The values that follow come from ChEMBL document CHEMBL5046302, “Identification and Evaluation of Brominated Carbazoles as a Novel Antibiotic Adjuvant Scaffold in MRSA” (2022).

The source made the active and inactive calls.

What all share (assay type): functional
Assay [1] concerns Staphylococcus aureus. Briefly: Potentiation of oxacillin induced antibacterial activity against methicillin-resistant Staphylococcus aureus USA300 harboring stk1 deletion mutant assessed as fold change in oxacillin MIC at 50 uM after 18 hrs by CLSI protocol based broth microdilution assay.
Assay [2] concerns Staphylococcus aureus. Briefly: Upregulation of blaZ gene expression in methicillin-resistant Staphylococcus aureus ATCC 43300 at 50 uM by RT-PCR method.
Assay [3] relates to Staphylococcus aureus. Briefly: Upregulation of mecA gene expression in methicillin-resistant Staphylococcus aureus USA100 at 50 uM by RT-PCR method.
In assay [4] the test system is Staphylococcus aureus. Briefly: Potentiation of methicillin induced antibacterial activity against methicillin-resistant Staphylococcus aureus USA300 assessed as fold change in methicillin MIC at 25 uM after 18 hrs by CLSI protocol based broth microdilution assay. (Broth dilution looks for growth in wells or tubes with falling amounts of substance.)
Assay [5] concerns Staphylococcus aureus. Briefly: Potentiation of methicillin induced antibacterial activity against methicillin-resistant Staphylococcus aureus USA100 assessed as fold change in methicillin MIC at 25 uM after 18 hrs by CLSI protocol based broth microdilution assay.
Assay [6] concerns Staphylococcus aureus. Briefly: Potentiation of methicillin induced antibacterial activity against methicillin-resistant Staphylococcus aureus USA300 assessed as methicillin MIC at 25 uM after 18 hrs by CLSI protocol based broth microdilution assay.
Assay [7] concerns Staphylococcus aureus. Briefly: Potentiation of ampicillin induced antibacterial activity against methicillin-resistant Staphylococcus aureus COL assessed as fold change in ampicillin MIC at 25 uM after 18 hrs by CLSI protocol based broth microdilution assay.
Assay [8] deals with Staphylococcus aureus. As to the kind of experiment: Potentiation of methicillin induced antibacterial activity against methicillin-resistant Staphylococcus aureus COL assessed as methicillin MIC at 25 uM after 18 hrs by CLSI protocol based broth microdilution assay.
Assay [9] relates to Staphylococcus aureus. Briefly: Potentiation of cefoxitin induced antibacterial activity against methicillin-resistant Staphylococcus aureus USA100 assessed as cefoxitin MIC at 25 uM after 18 hrs by CLSI protocol based broth microdilution assay.
Assay [10] has as its system Staphylococcus aureus. Briefly: Potentiation of oxacillin induced antibacterial activity against methicillin-resistant Staphylococcus aureus assessed as fold decrease in blaZ gene expression at 25 uM by RT-qPCR analysis. The method, boiled down:
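Fold dampening is the relative mRNA level of the gene, normalised to 16S rRNA, in oxacillin-treated cells divided by that in cells cotreated with oxacillin plus carbazole. Carbazole was used at 25 or 50 μM, as given in each line.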
On the technique in general: In qPCR the cycle at which signal appears reflects the starting amount.

The subject of assay [11] is Staphylococcus aureus. As to the kind of experiment: Potentiation of oxacillin induced antibacterial activity against methicillin-resistant Staphylococcus aureus USA100 assessed as oxacillin MIC at 25 uM after 18 hrs by CLSI protocol based broth microdilution assay.
Assay [12] has as its system Staphylococcus aureus. Briefly: Potentiation of oxacillin induced antibacterial activity against methicillin-resistant Staphylococcus aureus COL assessed as fold change in oxacillin MIC at 25 uM after 18 hrs by CLSI protocol based broth microdilution assay.
Assay [13] relates to Staphylococcus aureus. As to the kind of experiment: Potentiation of ceftazidime induced antibacterial activity against methicillin-resistant Staphylococcus aureus COL assessed as ceftazidime MIC at 25 uM after 18 hrs by CLSI protocol based broth microdilution assay.

As to `Brc1cccc2c1[nH]c1ccccc12`, the “fold change (FC)” value in [1] is listed as 1. Further, the result in [2] and in assay [3] was inactive.
Broadly, the MIC is the smallest concentration in the dilution series that meets the test's criterion for growth inhibition. With `Brc1cccc2[nH]c3ccccc3c12`, the “fold change (FC)” value in assay [4] is reported as 4; in [5] it was 16; in [7], 1; in assay [10], 8.06; in assay [12] it was 1. Also, the MIC in assay [6] was determined as 8 µg/mL; in assay [8] it was 1020 µg/mL; in assay [9], 64 µg/mL; in [11], 16 µg/mL; in assay [13], 1020 µg/mL.
